Measured values reported in article PMC5992617 (ACS chemical biology, 2017).
Where two headings read alike, the source gives them in different places. One block for each molecule: values may come before it. Where no end group is shown, it is not given here. FAM = fluorescein amidite

Experiments:
HT1080 cells = experiment: Clonogenic survival assay in HT1080 cells with cisplatin; type: cell-based, human; conditions: cisplatin 0.6 μM, 4 or 5 1.5 μM, alone
Procedure, shortened: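 HT1080 cells in RPMI 1640 with 10% FBS and 1% penicillin/streptomycin at 37°C, 5% CO₂. Seeded at 600 cells/well in 6-well plates and left overnight. […] Fixed in methanol/acetic acid and Coomassie-stained. Colonies of ≥40 cells counted relative to DMSO controls; Student t-test.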

[1] = test system: HPRT gene mutation frequency in HT1080 cells; experiment: HPRT mutagenesis assay in HT1080 cells; type: cell-based, human; conditions: cisplatin alone 0.6 μM
[2] = test system: wild-type (WT) mouse embryonic fibroblasts (MEFs); experiment: Clonogenic survival assay in WT MEFs with cisplatin; type: cell-based; conditions: cisplatin 0.6 μM, 4 or 5 1.5 μM, alone
Procedure, shortened: (§1)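 Wild-type or Rev1⁻/⁻ mouse embryonic fibroblasts in DMEM with 10% FBS and 1% penicillin/streptomycin at 37°C, 5% CO₂. Seeded at 600 cells/well and left overnight. […] Colonies of ≥40 cells Coomassie-counted and expressed relative to DMSO controls. Two experiments, each in triplicate.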

[3] = test system: Rev1^−/− mouse embryonic fibroblasts (MEFs); experiment: Clonogenic survival assay in Rev1−/− MEFs with cisplatin; type: cell-based; conditions: cisplatin 0.6 μM alone
Procedure, shortened: as §1

[4] = molecular target: T1, C-terminal domain from human Rev1 (Rev1-CT) (human, UniProt Q9UBZ9 1158-1251); experiment: fluorescence polarisation
T1 sequence (looked up): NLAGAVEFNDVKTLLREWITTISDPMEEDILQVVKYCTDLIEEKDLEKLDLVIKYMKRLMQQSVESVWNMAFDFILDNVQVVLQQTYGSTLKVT

[5] = molecular target: T1, C-terminal domain from human Rev1 …; experiment: fluorescence polarisation; remark: listed apart in the source
[6] = molecular target: T1, C-terminal domain from human Rev1 …; experiment: SEC

Molecule: N.N.[Cl][Pt][Cl] [cisplatin]
- Colony formation of HT1080 cells, single agent (HT1080 cells): minimal effect on colony formation
- Increase in HPRT mutations compared to non-treated cells [1]: approximately 1.9 fold
- Clonogenic growth of WT MEFs, single agent [2]: minimal effect on clonogenic growth
- Sensitivity of Rev1−/− MEFs to cisplatin compared with WT MEFs [3]: significantly more sensitive

- IC50 [4]: 7.3 ± 1.4 µM
- IC50 [5]: 6.6 ± 0.1 µM
B1: unlabeled Polκ-RIR (peptide, UniProt Q9UBT6 560-575, looked up)
peptide: EMSHKKSFFDKKRSER

- binding result [6]: binds
B2: human Polκ-RIR peptide (residues 560-575) modified with an N-terminal fluorescein amidite label (FAM-Polκ-RIR) (peptide, UniProt Q9UBT6 560-575, looked up)
peptide: {FAM}-EMSHKKSFFDKKRSER
